S1P3 antagonist: antagonists of human S1P3 receptor. 0.27% of 170,000 active. inhibition, % at 4.98 µM. AID 485. CHO S1P3 NFAT-BLA reporter, FRET fluorescence, antagonist mode;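 active = inhibition above the plate cutoff, the mean inhibition of test wells on that plate plus 3 SD, cut at about 28% in these data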;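 also: cells challenged with S1P at its EC80 of 0.8 µM; blue over green emission ratio from cleaved BLA substrate after 4 h stimulation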
Target sequence (Q99500 whole entry, looked up): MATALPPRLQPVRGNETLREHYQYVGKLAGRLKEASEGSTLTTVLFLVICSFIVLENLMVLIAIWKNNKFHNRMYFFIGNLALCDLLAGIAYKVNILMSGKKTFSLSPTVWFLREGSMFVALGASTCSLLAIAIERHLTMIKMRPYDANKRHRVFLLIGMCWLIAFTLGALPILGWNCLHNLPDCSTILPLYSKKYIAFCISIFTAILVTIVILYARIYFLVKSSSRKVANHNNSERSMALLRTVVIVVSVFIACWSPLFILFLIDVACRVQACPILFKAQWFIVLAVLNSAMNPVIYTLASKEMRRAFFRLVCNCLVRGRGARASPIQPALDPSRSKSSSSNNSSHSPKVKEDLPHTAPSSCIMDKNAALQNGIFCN
S1P4 antagonist: blocks the human S1P4 receptor; O95977; S1P4-expressing cells, antagonist mode, reporter read-out; inhibition, % at 4.98 µM; 0.26% of 220,000 active; in the data active = inhibition above about 29%
L major viab: Leishmania major promastigote growth inhibition; Leishmania major promastigotes, resazurin fluorescence viability; inhibition, % at 10 µM; 9% of 200,000 active; AID 1063; in the data active = inhibition above about 50%;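 also: promastigotes grown with compound for 44 hours at 28 °C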
S1P4 agonist: activates the human S1P4 receptor; S1P4-expressing cell line, agonist reporter assay; 0.35% of 220,000 active; O95977; activation, % at 4.98 µM; AID 1509; in the data active = activation above about 11%
Mdm2 ligase inh: inhibitors of human Mdm2 E3 ubiquitin ligase. Q00987. cell-based MDM2 ubiquitination luciferase reporter, 2 h; 0 = plate control, 100 = twice control, blank-subtracted. signal enhancement, % at 5 µM. 0.11% of 210,000 active. AID 1230;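 active = signal enhancement of 30% or more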;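 also: luminescence tracks abundance of the self-degrading MDM2-luciferase fusion protein; higher signal means inhibition of MDM2 E3 ligase activity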
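test system = mammalian cells stably expressing self-ubiquitinating, self-degrading MDM2 E3–luciferase fusion | quantity = 2000 cells/well | incubation = cell settling 4 h, compound treatment 2 h, both 37 °C | signal = luminescence with SteadyLite reagent, 15 min at room temperature | evaluation = % enhancement relative to plate controls after blank subtraction | benchmarks = plate controls and plate blanks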
A number is an active result; 0 = inactive; - = no result shown. The sample as a whole holds a higher share of hits than the screen did.

SMILES	S1P3 antagonist	S1P4 antagonist	L major viab	S1P4 agonist	Mdm2 ligase inh
Cc1cnccc1CN(C)Cc1cn(C)nc1-c1cccc(Cl)c1	0	0	0	0	0
C=CCn1c(=O)c(C(=O)Nc2ccccc2C(=O)OCC)c(O)c2ccccc21	0	0	68	0	0
Cc1ccccc1C(=O)NCCN1CCOCC1	0	0	0	0	0
Cc1ccc(C)c(NC(=O)C2CCCN2C(=O)NC2CCCCC2)c1 (stereo unspecified)	0	0	0	0	0
CCCCOc1ccc(CN2CCCCC2)cc1	0	0	93	0	0
COc1ccc(CN(C)CC(=O)Nc2ccc(Cl)cc2C(F)(F)F)c(OC)c1	0	0	0	0	0
O=C(Nc1ccc(F)cc1)Nc1ccc(N2CCCC2)c(S(=O)(=O)Nc2ccccc2Cl)c1	0	0	98	0	0
Cc1ccccc1NC(=O)CN(C)S(=O)(=O)c1cccc2cccnc12	0	0	0	0	0
COc1ccc(-c2c[n+]3c4n2CCCCC4=C(c2ccc(Br)cc2)C3)cc1	-	0	100	0	0
O=C(O)C1C2C=CC(C2)C1C(=O)NCc1ccc(Cl)c(Cl)c1 (stereo unspecified)	0	0	53	0	0
O=C(CNc1n[nH]c(=O)[nH]c1=O)N/N=C/c1ccccc1	0	0	-	0	0
CC(C)(C)c1ccc(-c2nc(NCc3cccnc3)c3ccccc3n2)cc1	0	0	80	0	0
CC(NC(=O)C(C)N1C(=O)C2C3CC(C(Br)C3Br)C2C1=O)c1ccccc1 (stereo unspecified)	0	0	82.4	0	0
COc1ccc(-c2cc(CNC(=O)CCl)on2)cc1	-	0	66	0	0
CCCC[N+](CC#Cc1ccccc1)(CCCC)CCCS(=O)(=O)[O-]	0	0	0	0	0
CCOc1ccccc1N1CCN(C(=O)c2c(-c3ccccc3Cl)noc2C)CC1	0	0	71	0	0
COc1ccc(Cl)cc1C(=O)Nn1c(C)nc2ccccc2c1=O	0	0	0	0	0
CCCCS(=O)(=O)/C=C\C1C2C=CC(C2)C1S(=O)(=O)CCCC (stereo unspecified)	0	0	0	0	0
O=C(/C=C/c1ccc(Cl)c([N+](=O)[O-])c1)Nc1ccc(NC(=O)c2ccco2)cc1	0	0	0	0	0
CCN(CC)C(=O)CC(c1ccc(N(C)C)cc1)c1c(O)cc(OC)cc1OC (stereo unspecified)	-	-	-	-	0
COc1cc(C(=O)CCN2CCC(c3ccccc3)C2)cc(OC)c1OC (stereo unspecified)	0	0	81	0	0
Clc1ccc(SCCOCCN2CCCCC2)cc1	0	0	98.2	0	0
Cc1ccc(NC(=O)C2CC(=O)N/C(=N/N=C/c3ccco3)S2)cc1 (stereo unspecified)	0	0	58.5	0	0
Cc1cnccc1CN(C)Cc1cn(C)nc1-c1ccc(Oc2ccccc2)cc1	0	0	89.0	0	0
COc1ccc(NC(=O)COC(=O)c2c3c(nc4ccccc24)CCCC3)cc1	-	0	94	0	0
SMILES	S1P3 antagonist	S1P4 antagonist	L major viab	S1P4 agonist	Mdm2 ligase inh
CC(CCc1ccccc1)NC(=O)CCCCCNc1nc(=S)[nH]c2ccccc12 (stereo unspecified)	0	0	0	0	0
Clc1ccc(Sc2oc(/C=N/n3cnnc3)cc2Br)cc1	0	0	71.0	0	0
Cc1ccc(NC(=S)NNS(=O)(=O)c2ccc3ccccc3c2)cc1Cl	0	0	0	0	0
O=C(O)C1CCCN1S(=O)(=O)c1cccc2nsnc12 (stereo unspecified)	0	0	0	0	0
CCCCNC(=S)N1CCn2cccc2C1c1ccccc1 (stereo unspecified)	0	0	0	0	0
CCOc1nsc(OCC)n1	0	0	-	0	0
N#Cc1c(N)nc2c3c(sc(=N)c2c1N)NC(=O)CC3c1ccccc1 (stereo unspecified)	-	0	0	0	0
COc1cc(OC)cc(C(=O)N[C@H](C(=O)NC23CC4CC(CC(C4)C2)C3)C(C)C)c1	-	0	64	0	-
CC1(CC(=O)N/N=C/c2cc(Br)c(O)cc2O)OCCO1	-	0	91	0	0
CC(=O)Nc1ccc(-c2cc(NC(C)=O)n(-c3ccccc3)n2)cc1	0	0	0	0	0
CCC(=O)Nc1c(-c2ccccc2)c(=O)c2ccccc2n1C	0	0	-	0	0

Source: PubChem BioAssay
